# What was measured:
# [1] = AUC in NMRI mouse at 0.2 mg/kg, iv; assay type: ADME, organism-based; set-up: dose 0.2 mg/kg, route intravenous; settings: plasma
# In short: (§1)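 Female NMRI mice (n = 5) given a single iv bolus (0.2 mg/kg per compound) or oral gavage (0.5 mg/kg per compound) as a cassette, in DMSO/PEG 200/water. Serial retro-orbital blood was drawn under isoflurane from 3 animals per route at 0.1 (iv), 0.25 (po), 0.5, 1, 2, 4 and 6 h. Plasma was quantified by LC–MS/MS.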
# [2] = biological target: T1, Poly [ADP-ribose] polymerase tankyrase-2 (Homo sapiens, UniProt Q9H2K2); assay: Inhibition of GST-tagged TNKS2 (873 to 1166 aa) (unknown origin) after 90 mins by HTRF assay
# T1 sequence (Q9H2K2 whole entry): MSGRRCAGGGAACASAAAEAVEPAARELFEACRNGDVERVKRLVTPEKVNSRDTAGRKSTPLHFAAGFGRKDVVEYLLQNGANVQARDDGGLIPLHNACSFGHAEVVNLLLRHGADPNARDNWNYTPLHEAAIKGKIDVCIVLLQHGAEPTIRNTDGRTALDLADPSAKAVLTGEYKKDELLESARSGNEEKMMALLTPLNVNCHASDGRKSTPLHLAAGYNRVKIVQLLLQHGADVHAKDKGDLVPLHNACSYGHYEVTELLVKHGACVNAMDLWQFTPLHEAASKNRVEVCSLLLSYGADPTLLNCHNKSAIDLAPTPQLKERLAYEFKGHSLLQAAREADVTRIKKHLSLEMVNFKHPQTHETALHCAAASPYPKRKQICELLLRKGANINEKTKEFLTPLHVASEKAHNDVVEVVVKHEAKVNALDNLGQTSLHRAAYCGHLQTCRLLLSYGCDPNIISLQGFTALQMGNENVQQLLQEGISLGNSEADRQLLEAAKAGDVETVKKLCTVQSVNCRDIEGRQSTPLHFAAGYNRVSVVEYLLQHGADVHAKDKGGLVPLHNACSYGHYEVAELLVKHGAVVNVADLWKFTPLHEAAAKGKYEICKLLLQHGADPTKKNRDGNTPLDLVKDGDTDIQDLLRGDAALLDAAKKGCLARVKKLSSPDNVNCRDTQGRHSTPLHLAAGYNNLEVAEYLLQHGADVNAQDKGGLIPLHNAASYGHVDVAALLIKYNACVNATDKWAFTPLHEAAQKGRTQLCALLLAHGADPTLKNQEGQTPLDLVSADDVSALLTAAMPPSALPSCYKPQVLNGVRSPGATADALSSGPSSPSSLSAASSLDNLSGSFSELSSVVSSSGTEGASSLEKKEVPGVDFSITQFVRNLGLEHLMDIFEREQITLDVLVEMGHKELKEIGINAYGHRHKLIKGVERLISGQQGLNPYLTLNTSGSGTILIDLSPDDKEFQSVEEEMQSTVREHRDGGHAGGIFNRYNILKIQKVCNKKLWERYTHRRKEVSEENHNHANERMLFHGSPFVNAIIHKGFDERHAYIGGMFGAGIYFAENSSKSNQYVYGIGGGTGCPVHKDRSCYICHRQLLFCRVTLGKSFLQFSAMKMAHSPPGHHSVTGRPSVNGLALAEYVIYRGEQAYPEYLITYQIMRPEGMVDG
# [3] = Tmax in NMRI mouse at 0.2 mg/kg, iv; assay type: ADME, organism-based; set-up: dose 0.2 mg/kg, route intravenous; settings: in vivo; in short: as §1
# [4] = Half life in NMRI mouse at 0.2 mg/kg, iv; assay type: ADME, organism-based; set-up: dose 0.2 mg/kg, route intravenous; settings: in vivo; in short: as §1
# [5] = Antitumor activity against human COLO205-F1756 clone 4 cells harboring APC mutant xenografted in CrTac:NCr-Foxn1nu mouse assessed as reduction in tumor weight at 70 mg/kg, po bid for 9 days relative to control; assay type: functional, COLO 205; set-up: scale not given: the % may be the effect or the level left
# In short: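 Female athymic nude mice were implanted sc in the flank with 3 million COLO205-F1756 clone 4 cells. At about 100 mm3, groups of n = 8 were gavaged at 70 mg/kg bid or with vehicle (10% DMSO, 5% Tween 20 in saline). Luminescent flux was imaged after sc D-luciferin 2 and 6 h post final dose, then tumours were excised and weighed. Mann–Whitney U test.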
# [6] = biological target: T2, Poly [ADP-ribose] polymerase tankyrase-1 (Homo sapiens, UniProt O95271); assay: Inhibition of GST-tagged TNKS1 (1023 to 1327 aa) (unknown origin) after 90 mins by HTRF assay
# T2 sequence (O95271 whole entry): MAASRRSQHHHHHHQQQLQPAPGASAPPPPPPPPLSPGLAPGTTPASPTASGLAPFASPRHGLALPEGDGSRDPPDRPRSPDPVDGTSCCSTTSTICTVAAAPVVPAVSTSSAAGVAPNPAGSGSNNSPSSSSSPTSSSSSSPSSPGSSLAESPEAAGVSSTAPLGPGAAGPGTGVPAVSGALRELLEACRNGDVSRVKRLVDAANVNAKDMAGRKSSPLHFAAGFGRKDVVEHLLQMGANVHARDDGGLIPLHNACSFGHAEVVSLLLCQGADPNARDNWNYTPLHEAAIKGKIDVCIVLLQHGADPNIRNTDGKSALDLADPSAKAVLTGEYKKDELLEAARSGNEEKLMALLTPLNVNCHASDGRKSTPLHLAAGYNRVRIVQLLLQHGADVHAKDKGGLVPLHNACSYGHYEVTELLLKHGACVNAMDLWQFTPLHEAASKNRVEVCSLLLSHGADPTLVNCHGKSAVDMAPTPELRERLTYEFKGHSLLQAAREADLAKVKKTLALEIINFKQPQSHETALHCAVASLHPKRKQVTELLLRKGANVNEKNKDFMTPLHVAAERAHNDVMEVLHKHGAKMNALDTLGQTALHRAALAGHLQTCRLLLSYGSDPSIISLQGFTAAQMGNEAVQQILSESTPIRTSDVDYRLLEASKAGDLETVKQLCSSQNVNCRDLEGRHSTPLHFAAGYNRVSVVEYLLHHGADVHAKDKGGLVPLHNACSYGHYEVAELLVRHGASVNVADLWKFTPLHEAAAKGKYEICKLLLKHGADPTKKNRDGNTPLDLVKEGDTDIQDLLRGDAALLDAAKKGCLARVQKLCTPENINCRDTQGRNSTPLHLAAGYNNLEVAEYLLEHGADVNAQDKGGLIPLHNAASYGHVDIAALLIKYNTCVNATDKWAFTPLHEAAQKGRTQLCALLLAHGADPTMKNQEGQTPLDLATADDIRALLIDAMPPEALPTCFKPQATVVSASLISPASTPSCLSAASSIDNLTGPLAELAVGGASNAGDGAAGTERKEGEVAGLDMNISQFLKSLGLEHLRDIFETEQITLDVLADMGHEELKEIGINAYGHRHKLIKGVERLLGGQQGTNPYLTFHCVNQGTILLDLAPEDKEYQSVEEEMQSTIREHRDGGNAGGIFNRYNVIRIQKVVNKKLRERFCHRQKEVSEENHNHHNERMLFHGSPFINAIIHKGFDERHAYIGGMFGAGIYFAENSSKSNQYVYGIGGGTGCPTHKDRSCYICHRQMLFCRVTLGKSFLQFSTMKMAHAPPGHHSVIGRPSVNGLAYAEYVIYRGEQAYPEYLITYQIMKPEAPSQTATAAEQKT
compound,measurement,setting,value
Cn1cc(-c2ccc(-c3cncc(Cl)c3N3CCC4(CCNC4=O)CC3)cc2)cn1,AUC,[1],107 ng·h/mL
same,IC50,[2],15 µM
same,Tmax,[3],6 min
same,half-life,[4],33 min
same,Activity,[5],37.5%
same,IC50,[6],> 10 µM
